The text below walks through data of the M2OR odorant receptor database.

The subject of the assay is T1, O5AN1.
T1 sequence (whole entry): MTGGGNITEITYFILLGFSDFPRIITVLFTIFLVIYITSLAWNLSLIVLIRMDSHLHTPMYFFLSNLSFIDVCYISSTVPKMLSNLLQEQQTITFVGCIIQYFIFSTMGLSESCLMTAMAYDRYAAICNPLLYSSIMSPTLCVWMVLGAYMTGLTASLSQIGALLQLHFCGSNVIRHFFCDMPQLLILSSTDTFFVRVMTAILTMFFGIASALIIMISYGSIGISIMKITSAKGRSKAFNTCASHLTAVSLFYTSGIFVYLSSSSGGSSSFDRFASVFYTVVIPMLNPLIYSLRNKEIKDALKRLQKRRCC
The settings on record: stereoisomer not certain. Summed up: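 Whether a receptor–molecule pair is responsive (active) rests on the original authors' judgment that its measured signal was statistically different from baseline. Pairs without that judgment are non-responsive (inactive). Sources used varied assay methods, commonly transient luciferase assays in mammalian cell lines.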
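Further: active if original authors judged signal statistically different from baseline.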

Regarding `CC1C(C)(C)C2=C(C(=O)CCC2)C1(C)C` (centres undefined), the “odorant receptor agonist call” value is “inactive”. The result for `O=C1CCCC=CCCCCCCCCCC1` reads “active”; that for `O=C1C=CCCCCCCCCCCCCO1`, “inactive”; that for `O=C1CCCCCCC=CCCCCCCC1`, “active”.
